# Bioassay records: PubChem BioAssay, several laboratories
# Rtt109 Vps75 – blocks Candida albicans Rtt109/Vps75 acetyltransferase activity; Q5AAJ8; purified Rtt109/Vps75, ThioGlo CoA-SH fluorescence, 4 h; inhibition, % at 34.9 µM; 330,000 compounds, 0.16% hits; AID 540336;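 active means inhibition of at least 50% in every replicate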
# GRIN3A LBD mod – NR3A (human) ligand-binding domain modulation; NR3A LBD differential scanning fluorimetry, Tm shift; 0% = protein alone, 100% = glycine-bound protein; Tm shift relative to glycine control, % at 25 µM; 340,000 compounds, 2.5% hits; AID 1259313;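 active means melting temperature shift of at least 10% of the positive control shift, at one fixed dose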
# JMJD2C inh – blocks human GASC-1 demethylase activity. Q9H3R0. GST-JMJD2C(1-420) H3K9me3 demethylation, DELFIA europium. inhibition, % at 2.35 µM. 330,000 compounds, 0.069% hits;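 active means more than half of a compound's replicate wells show inhibition beyond 50%, single wells judged on their own value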;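 further: signal counts dimethyl H3K9 product captured on neutravidin plate; 0% = median of DMSO wells and 100% = 0.3 times that DMSO median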
# Target sequence (Q9H3R0 1-420 limits assumed): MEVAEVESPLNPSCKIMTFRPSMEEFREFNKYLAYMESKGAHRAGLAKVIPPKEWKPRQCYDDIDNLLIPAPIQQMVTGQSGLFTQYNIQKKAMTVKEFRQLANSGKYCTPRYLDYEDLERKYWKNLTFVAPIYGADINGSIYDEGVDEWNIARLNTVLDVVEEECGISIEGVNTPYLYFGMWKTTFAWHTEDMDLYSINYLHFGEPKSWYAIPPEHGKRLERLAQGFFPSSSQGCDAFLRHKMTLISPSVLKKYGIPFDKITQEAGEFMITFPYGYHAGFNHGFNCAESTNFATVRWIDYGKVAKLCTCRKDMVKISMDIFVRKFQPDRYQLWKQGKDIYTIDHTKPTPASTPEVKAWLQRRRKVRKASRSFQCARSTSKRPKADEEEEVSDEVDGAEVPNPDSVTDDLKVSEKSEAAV
# T cell HTS – T cell immune modulators affecting CD8 T cell-vesicle binding. 2C CD8+ T cell-vesicle binding, flow cytometry; hits give low values. response (vesicle binding), % at 7 µM. 330,000 compounds, 0.068% hits;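 active means response, share of CD8 T cells binding vesicles, and their 90th percentile fluorescence all below set limits, cut at about 80% in these data, passing the limit was not always enough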;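 further: values below 100% mean blocked vesicle binding to the CD8+ T cells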
#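 incubation = binding step 1.5 h, 37 °C, antibody labelling 20 min, ice | test system = 2C mouse CD8+ T cells | read-out basis = percent CD8+ FL2 mean versus row control | controls = Peptide-free naked vesicles (low) and QL9 vesicles with 0.7% DMSO vehicle (high) | detection = flow cytometry of vesicle-bound cells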
# Active calls of the source: *; i = inactive; nt = no result given. Hits are enriched below; roughly 2.8% of the tested compounds scored in any of these assays.
SMILES,Rtt109 Vps75,GRIN3A LBD mod,JMJD2C inh,T cell HTS
Cc1ccc(N=Nc2c(N)n[nH]c2N)cc1,2,-2,-3,251
Cc1ccc(NC(=O)c2nc[nH]c2C(=O)NC2CCN(C(=O)OC(C)(C)C)CC2)cc1,-4,23*,nt,415
CCOc1ccc(/C=N/NC(=O)c2cc3ccccc3cc2OC)cc1,-1,24*,-2,i
C/C(=N\NC(=O)c1c[nH]c2ccccc12)c1ccccn1,29,-12,2,263
Brc1ccc2[nH]c3c(c2c1)CCC3,6,-14,0,195
CC(C)(C)c1ccc(C(=O)NCC(=O)NCc2ccccn2)cc1,-1,4,nt,350
O=C1C(=O)c2ccccc2C(O)=C1CCCCl,-3,-1,-9,396
O=C(Cc1cccs1)Nc1cccc(-c2nc3cc4ccccc4cc3[nH]2)c1,5,28*,0,381
COc1ccc(F)cc1CN1CCN(C(=O)c2ccc(S(=O)(=O)N3CCCCCC3)cc2)CC1,2,0,nt,nt
COc1ccc(CC(=O)N2CCC(n3nccc3NC(=O)C3CCOC3)CC2)cc1 (stereo not given),6,0,0,193
NNC(=O)CSc1ncc(-c2ccccc2)[nH]1,1,-1,-7,382
CCCOC(=O)c1ccc(Oc2c(-c3ccc(OCC)cc3O)n[nH]c2C)cc1,21,30*,4,595
Cc1cccc(NS(=O)(=O)c2cccc3nsnc23)c1,-2,0,56*,282
Clc1cnc(N/N=C/c2ccncc2)c(Cl)c1,-1,1,-2,304
CCOC(=O)N1CCN(C(=O)C(CC(C)C)NS(=O)(=O)c2ccc(C)cc2)CC1 (stereo not given),9,2,nt,517
Cc1ccc(C)c(-c2cc(C(=O)Nc3nccs3)c3ccccc3n2)c1,0,-1,1,375
COc1cc(C(=O)Nc2ccc(C)c(S(=O)(=O)N(C)C)c2)ccc1OCC(=O)N1CCOCC1,11,-2,0,410
O=C(Nc1ccc(F)c(Cl)c1)c1nsc(Cl)c1Cl,8,15*,-4,419
Cc1noc2ncnc(Sc3ccc(Cl)cc3)c12,12,10*,-5,141
COc1ccccc1CN1CC(C(=O)N(Cc2cnn(C)c2)C(C)C)CCC1=O (stereo not given),-7,-1,-10,270
Fc1cccc(NC(=S)NCCc2ccccc2)c1,nt,28*,-3,515
Cc1cc(C(=O)N/N=C\c2cc(C(C)(C)C)ccc2O)n[nH]1,11,-8,0,227
CCOC(=O)C1=C(N)Oc2cc(O)ccc2C1c1cccc(Cl)c1 (stereo not given),5,13*,13,264
Cc1cc(=O)oc2cc(OCCSCCN3CCCC3)ccc12,nt,12*,-8,400
COc1ccc(Oc2c(-c3ccc(O)cc3O)n[nH]c2C)cc1,nt,10,0,380
SMILES,Rtt109 Vps75,GRIN3A LBD mod,JMJD2C inh,T cell HTS
CN(C)CCNC(=O)C(=O)c1c(-c2ccccc2)cc2ccccn12,6,242*,5,327
COC(=O)COc1ccc(-c2nccc(-c3ccc(Br)cc3)n2)cc1,7,-15,0,226
Cc1ccc2nc(C3CCN(C(=O)NCc4ccccc4)CC3)[nH]c2c1,-5,1,1,475
O=C(O)c1ccccc1NS(=O)(=O)c1ccc(N/N=C/c2ccc(O)c(O)c2)c([N+](=O)[O-])c1,-1,16*,nt,nt
COc1ccccc1NC(=O)c1ccc(NC(=O)COC(=O)C2(C)CC2(Cl)Cl)cc1 (stereo not given),6,25*,-1,140
CCCSc1nnc(NC(=O)c2ccco2)s1,-5,0,6,307
Cc1ccc(/C=N/NC(=O)c2nnn(-c3nonc3N)c2CSc2ccccc2)s1,4,30*,-12,544
O=C(Nc1ccc(S(=O)(=O)N2CCOCC2)cc1)c1ccc(Cl)c([N+](=O)[O-])c1,-3,35*,nt,nt
CCCCn1c(N)c(N(CC(C)C)C(=O)Cc2ccc(S(=O)(=O)N3CCOCC3)s2)c(=O)[nH]c1=O,8,0,nt,nt
O=C(Nc1nc2ccc(F)cc2s1)c1ccc(N2CCCC2=O)cc1,-13,11*,4,338
S=C(NN=C(C1CC1)C1CC1)Nc1ccccc1,1,11*,2,389
COc1cc(S(=O)(=O)n2nc(C)cc2C)c(OC)cc1Cl,65*,1,5,340
CC(C)C[C@@H]1CN=C(N)N1C[C@@H]1CCCN1C[C@H](C)N1C[C@@H](Cc2ccccc2)N(CCc2ccc(Cl)c(Cl)c2)C1=N,75*,-3,38,231
CN(C(=O)c1ccc(NC(=O)Cc2ccc(NC(=O)C3CCN(C(=O)c4ccccc4)CC3)cc2)cc1)C1CC1,8,-2,58*,i
c1ccc(C(c2ccccc2)c2nc(-c3cccnc3)no2)cc1,3,16*,-3,646
Nc1[nH]n(-c2ccccc2)c(=O)c1N=Nc1ccc2ncsc2c1,6,14*,24,392
NC(=O)CC[C@H](NC(=O)c1ccc(F)cc1)C(=O)OCC(=O)Nc1c(F)c(F)c(F)c(F)c1F,-4,12*,-5,158
Nc1nonc1-n1nnc(C(=O)N/N=C/c2ccc(Br)cc2)c1CSC1=NCCS1,-1,0,4,563
CCOc1ccc(S(=O)(=O)N2CCC(C(=O)N3CCc4ccccc4C3)CC2)cc1,2,20*,-21,460
Cc1cc(Cl)ccc1OCC(=O)Nc1ccccc1NS(=O)(=O)c1cccs1,4,14*,41,131
O=c1c2ccccc2c(-c2ccc(O)cc2)nn1-c1cccc(C(F)(F)F)c1,8,25*,1,203
COc1ccc(NC(=O)Nc2cccc3c2O[C@H](CN(C)C(=O)NC(C)C)[C@@H](C)CN([C@H](C)CO)C3=O)cc1,11,-1,46,133
Cc1ccccc1-n1ncc2c1CC(C)(C)CC2NC(=O)c1snnc1C (stereo not given),4,2,14,182
Nc1nc(=S)[nH]c2c1C1(CCCC1)Cc1ccccc1-2,17,-1,8,205
COc1ccc(/C=C/C(=O)Nc2ccc(C(N)=O)cc2)cc1OC,nt,15*,2,923
COc1ccc([N+](=O)[O-])cc1NC(=S)NC(C)=O,-6,-4,10,419
CC(C)CN(C(=O)CCCSc1nc2ccccc2[nH]1)c1c(N)n(Cc2ccccc2)c(=O)[nH]c1=O,14,0,-19,380
